Sampled rows, rich in hits. Any-hit rate of the full collection: about 2.5%.
INS promoter inh: TRM-6 insulin promoter activity inhibition | TRM-6 cells (human fetal islet line), insulin promoter-eGFP reporter, imaging; reporter expression induced with tamoxifen | inhibition, % at 2 µM | 130,000 tested, 0.9% active;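 active = inhibition above the mean plus 3 SD, with well images judged a real hit on visual review, cut at about 60% in these data, passing the limit was not always enough; inconclusive = inhibition over the cutoff but images rejected on review; inactive = inhibition not above the cutoff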
NPY Y2 blocker: NPY-Y2 (human) receptor antagonism | NPY-Y2 expressing cells, antagonist mode | inhibition, % at 2.7 µM | 140,000 tested, 0.99% active | AID 793; in the data active = inhibition above about 17%
NPY Y1 blocker: NPY-Y1 (human) receptor antagonism | HEK293-CNG Y1 cells, membrane potential fluorescence; NPY at EC95, then isoproterenol | inhibition, % at 3.6 µM | AID 1040 | 200,000 tested, 1% active;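 active = inhibition above the campaign mean inhibition of all tested compounds plus 3 SD, cut at about 20% in these data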
Target sequence (P25929 whole entry, looked up): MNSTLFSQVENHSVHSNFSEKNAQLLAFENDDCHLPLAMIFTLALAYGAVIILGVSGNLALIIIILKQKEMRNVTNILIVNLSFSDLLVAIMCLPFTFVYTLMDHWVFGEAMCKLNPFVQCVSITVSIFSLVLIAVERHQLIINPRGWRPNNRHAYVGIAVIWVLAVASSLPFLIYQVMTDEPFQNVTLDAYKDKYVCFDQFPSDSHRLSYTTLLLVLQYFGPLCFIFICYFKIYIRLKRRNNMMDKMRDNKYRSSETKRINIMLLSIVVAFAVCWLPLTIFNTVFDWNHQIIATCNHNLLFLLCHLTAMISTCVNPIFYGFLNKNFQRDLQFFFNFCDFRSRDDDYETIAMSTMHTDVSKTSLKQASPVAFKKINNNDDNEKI
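System: HEK293 cells with Y1 receptor plus CNG channel / Probe or stimulus: NPY 25 nM then isoproterenol 1 µM plus Ro 20-1724 25 µM / Compound: one concentration, 3.6 µM, in 0.4% DMSO / Schedule: compound incubation 1 h at room temperature, readout 45 min post-stimulation / Measured by: membrane potential fluorescence / Read-out: % inhibition of NPY effect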
NPY-Y2 PAM-ag: potentiates or activates human NPY-Y2 receptor. P49146. 220,000 tested, 0.45% active. activation, % at 3.6 µM. cells expressing NPY-Y2, potentiator/agonist read-out; in the data active = activation above about 27%;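 note: cells stimulated with NPY near EC25 plus isoproterenol at EC100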
NPY-Y1 PAM-ag: potentiators or agonists of human neuropeptide Y receptor Y1; NPY-Y1 expressing cells, potentiator/agonist activation; AID 1304; 220,000 tested, 0.37% active; activation, % at 3.6 µM; in the data active = activation above about 33%, passing the limit was not always enough;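 note: cells stimulated with NPY at EC10 then isoproterenol at EC100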
Ins promoter up: MIN6 insulin promoter up-regulation | z-score at 5 µM | MIN6 insulin promoter-GFP reporter, high-content imaging; stronger effect = higher value | 190,000 tested, 0.3% active;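 active = z-score above 3 at 5 µM with at least 500 cells counted in the well; inconclusive = wells under 500 cells, flagged as cytotoxic or low count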
NPY1 antag ctr: antagonizes human NPY-Y1, counter-screen to NPY-Y2 antagonists | 710 tested, 19% active | inhibition, % at 3.6 µM | cell-based NPY-Y1 antagonism counterscreen | shares compounds with NPY Y2 blocker;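 note: cells challenged with NPY then isoproterenol with cAMP sensed through a CNG channel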
NPY2 antag conf: confirmation of human neuropeptide Y receptor Y2 antagonists; shares compounds with NPY Y2 blocker; HEK293 NPY-Y2 CNG channel, membrane potential fluorescence; inhibition, % at 2.8 µM; 710 tested, 32% active; AID 1257;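 active = mean inhibition of triplicate wells above the hit cutoff set in the primary screen, cut at about 17% in these data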
NPY-Y1 ant conf: human NPY-Y1 antagonism, confirmation. shares compounds with NPY Y1 blocker. HEK293-CNG NPY-Y1, membrane potential fluorescence, cAMP; NPY challenge against isoproterenol-raised cAMP. inhibition, % at 3.6 µM. 1,200 tested, 21% active
NPY-Y2 antag ct: antagonizes human NPY-Y2, counter-screen to NPY-Y1 antagonists; inhibition, % at 3.6 µM; 1,200 tested, 28% active; AID 1255; shares compounds with NPY Y1 blocker; HEK293 NPY-Y2 CNG membrane potential fluorescence, antagonism; cells given NPY, then isoproterenol; in the data active = inhibition above about 17%
Numbers stand for hits; . = inactive; ? = inconclusive; / = no result shown. Cut-off read from the data, not from the text of the source, unless noted: active = inhibition above about 20%; inactive = the rest.

SMILES | INS promoter inh | NPY Y2 blocker | NPY Y1 blocker | NPY-Y2 PAM-ag | NPY-Y1 PAM-ag | Ins promoter up | others
O=C(c1ccco1)c1cn(Cc2ccccc2Cl)c2ccccc12 | . | 23.9 | . | . | . | . | NPY1 antag ctr=.;NPY2 antag conf=.
CCOc1cccc(C2NCc3ccccc3-n3cccc32)c1O (stereo not drawn) | / | . | . | . | . | .
CSc1nc(N)c(N=Nc2ccc([As](=O)(O)O)cc2)c(=O)[nH]1 | / | / | / | . | . | .
COc1ccc2ccc(O)c(CN3CC=C(c4ccccc4)CC3)c2c1 | / | / | 23.2 | . | . | . | NPY-Y1 ant conf=.;NPY-Y2 antag ct=23.8
N#Cc1ccccc1Cn1cc(C(=O)c2ccco2)c2ccccc21 | . | 17.2 | . | . | . | . | NPY1 antag ctr=.;NPY2 antag conf=.
Cc1ccccc1C(O)(Cc1ccccc1)C1CN2CCC1CC2 (stereo not drawn) | . | . | 20.9 | . | . | / | NPY-Y1 ant conf=.;NPY-Y2 antag ct=.
COc1cccc(C(=O)C2CCCN(Cc3ccc4nonc4c3)C2)c1 (stereo not drawn) | . | / | 29.1 | . | . | . | NPY-Y1 ant conf=.;NPY-Y2 antag ct=.
COc1ccc2nc(/N=C/c3c(O)n(-c4cccc(Cl)c4)c(=O)[nH]c3=O)sc2c1 | . | . | . | . | . | /
CN(C)C(=S)SSC(=S)N(C)C | 100.0 | / | . | . | . | ?
CC1CCC(C(C)C)C(OC(=O)COC(=O)c2ccccc2N)C1 (stereo not drawn) | . | 18.3 | . | . | . | . | NPY1 antag ctr=.;NPY2 antag conf=.
CCOP(=S)(OCC)c1ccc(N(C)C)cc1 | . | 17.2 | . | . | . | . | NPY1 antag ctr=.;NPY2 antag conf=.
COc1ccc2c(CN3CC=C(c4ccccc4)CC3)cc(=O)oc2c1 | . | / | . | . | . | .
CCOc1cccc(=NC2CCCCC2)c2c(C)n(C)c(C)c12 | / | / | / | . | . | ?
Cc1ccsc1C(=O)C1CCCN(Cc2cccn2-c2ccccn2)C1 (stereo not drawn) | . | / | 28.6 | . | . | . | NPY-Y1 ant conf=20.8;NPY-Y2 antag ct=24.5
O=C(c1ccco1)c1cn(Cc2ccccc2)c2ccccc12 | . | . | . | . | . | .
CN1CCN(S(=O)(=O)c2cnc(Cl)c(Br)c2)CC1 | / | . | . | . | . | .
COP(=O)(OC)C(Nc1ccccn1)c1ccccc1 (stereo not drawn) | . | . | . | . | . | .
COc1cccc(NP(=O)(Oc2ccccc2)Oc2ccccc2)c1 | / | . | 22.1 | . | . | . | NPY-Y1 ant conf=.;NPY-Y2 antag ct=.
CC(Cc1ccccc1)NC(=O)NC(C)Cc1ccccc1 (stereo not drawn) | . | . | . | . | . | /
Cc1cc(C)n2nc(SC(C)C(=O)N3CCC4(CC3)OCCO4)nc2n1 (stereo not drawn) | / | . | . | 98.8 | 73.4 | .
Cc1ccc(OP(=O)(O)Oc2ccc(C)cc2)cc1 | . | . | 25.8 | . | . | /
Fc1ccccc1CNC1CN2CCC1CC2 (stereo not drawn) | . | / | . | . | . | .
CCC(=NCCC(c1ccccc1)c1ccccc1)c1c(O)[nH]c(=O)[nH]c1=O | . | 35.1 | . | . | . | . | NPY1 antag ctr=39.8;NPY2 antag conf=66.8
CCOC(=O)C1(CCc2ccccc2)CCN(C2CCSCC2)CC1 | . | / | 22.9 | . | . | . | NPY-Y1 ant conf=.;NPY-Y2 antag ct=.
O=c1[nH]c(=O)n(-c2cccc3ccccc23)c(O)c1/C=N/N1CCCCC1c1cccnc1 (stereo not drawn) | . | . | 25.4 | . | . | . | NPY-Y1 ant conf=.;NPY-Y2 antag ct=.
SMILES | INS promoter inh | NPY Y2 blocker | NPY Y1 blocker | NPY-Y2 PAM-ag | NPY-Y1 PAM-ag | Ins promoter up | others
CN(C)c1ccc(P(=S)(N(C)C)N(C)C)cc1 | . | . | . | . | . | .
Cc1ccc(OP(=O)(NCc2ccccc2)Oc2ccc(C)cc2)cc1 | / | . | . | . | . | .
Cc1cc(NCCN)nc2ccccc12 | . | . | 20.8 | . | . | . | NPY-Y1 ant conf=.;NPY-Y2 antag ct=.
C=C[C@@H]1C[C@@]1(C)[C@@H](NP(=O)(c1ccccc1)c1ccccc1)c1ccccc1 | . | 23.1 | 37.8 | . | . | .
COc1ccc(-n2c(O)c(C(C)=NCc3ccco3)c(=O)[nH]c2=O)cc1 | . | . | . | . | . | .
O=C1CC(c2ccccc2)CN1 (stereo not drawn) | / | / | / | . | . | .
O=P(Oc1ccccc1)(Oc1ccccc1)C(Nc1ccccc1)c1ccccc1 (stereo not drawn) | / | 28.2 | . | . | . | . | NPY1 antag ctr=26.5;NPY2 antag conf=20.0
Cc1ccc2cc3cc(C(=O)N4CCC5(CC4)OCCO5)oc3nc2c1 | . | . | . | . | . | /
CC(Cc1ccccc1)NC(=O)/C=C/C(=O)O (stereo not drawn) | 77.8 | / | . | . | . | .
CN(C)C(Cc1ccccc1)C(=O)c1ccc(-c2ccccc2)cc1 (stereo not drawn) | / | . | 27.1 | . | . | . | NPY-Y1 ant conf=.;NPY-Y2 antag ct=.
CCCCn1c(O)c(C=Nc2c(C)n(C)n(-c3ccccc3)c2=O)c(=O)[nH]c1=O | / | . | . | . | . | .
CCOc1cc(C2NCc3ccccc3-n3cccc32)ccc1O (stereo not drawn) | / | . | 22.1 | . | . | . | NPY-Y1 ant conf=.;NPY-Y2 antag ct=.
CCC(C)C12CN3CCN(CC(C)(C3)C1O)C2 (stereo not drawn) | . | / | . | . | . | /
COCCOC(=O)C1=C(N)Oc2c(c(=O)oc3ccccc23)C1c1ccncc1 (stereo not drawn) | . | . | . | . | . | .
O=C(N/N=C1/CN2CCC1CC2)c1cc2ccccc2cc1O | . | . | . | . | . | .
Cc1ccsc1C(=O)C1CCCN(Cc2ccccc2O)C1 (stereo not drawn) | / | / | . | . | . | .
CCOC(=O)c1sc(/N=C/c2c(O)n(-c3cccc(C)c3)c(=O)[nH]c2=O)c(C#N)c1C | / | . | . | . | . | .
CCN1CCN(Cc2cc(C(C)(C)C)c(O)c(C(C)(C)C)c2)CC1 | / | . | . | 62.4 | 68.4 | /
CN1CCC(N(C)c2nc(-c3ccc([N+](=O)[O-])cc3)nc3ccccc23)CC1 | / | . | . | . | . | .
CN(CC1COc2ccccc2O1)c1nc(-c2cccnc2)nc2ccccc12 (stereo not drawn) | / | . | 21.9 | . | . | / | NPY-Y1 ant conf=.;NPY-Y2 antag ct=.
CCc1c(C(=O)NN2C(=O)C3C4CCC(O4)C3C2=O)csc1C (stereo not drawn) | . | . | . | . | . | .
C=CCc1cc(C=C2C(=O)N(C)C(=O)N(C)C2=O)cc(OCC)c1OCc1ccccc1 | / | . | . | . | . | .

Assay outcomes (PubChem)
